Screening results: PubChem BioAssay, several laboratories
The list is not random: actives were taken first. Their share in the collection is about 2.4%.
GASC-1 inh: inhibitors of GASC-1 histone demethylase, primary screen, biochemical, fluorescence, DELFIA europium; Lysine-specific demethylase 4C (Homo sapiens), Q9H3R0; GST-JMJD2C(1-420) H3K9me3 demethylation; inhibition, % at 2.35 µM; actives 0.069% (n = 330,000);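 active = more than half of a compound's replicate wells show inhibition beyond 50%, single wells judged on their own value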;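 note: signal counts dimethyl H3K9 product captured on neutravidin plate; 0% = median of DMSO wells and 100% = 0.3 times that DMSO median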
PP5 inh: PP5 phosphatase inhibitors, primary screen, biochemical, fluorescence | purified PP5c, OMFP substrate fluorescence | Serine/threonine-protein phosphatase 5 (Homo sapiens), P53041 | inhibition, % at 6.7 µM | AID 1987, 2009 | actives 0.18% (n = 320,000);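 active = inhibition above the campaign's mean inhibition across all tested compounds plus 3 SD, cut at about 9.5% in these data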;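 note: 0% = DMSO only and 100% = 100 µM cantharidin control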
Fh CTSL1 inh: Fasciola hepatica cathepsin L1 inhibitors, primary screen, counter-screen for PFM18AAP inhibitor project, biochemical, QFRET, fluorogenic peptide substrate; recombinant F. hepatica cathepsin L1, Z-Leu-Arg-MCA fluorescence; inhibition, % at 5.96 µM; actives 0.49% (n = 300,000); AID 1906, 2009;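 active = inhibition above the mean of all tested compounds plus 3 SD, set per screening campaign, cut at about 17% in these data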;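 note: 0% = plate median of test compound wells and 100% = 1 µM Z-Phe-Ala-diazomethylketone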
p-CIP stab down: p/CIP-EGFP fusion destabilizers, primary screen, fluorescence, F442A cells; Q05BA5; 16 h; decrease of EGFP signal, % at 10 µM; actives 0.01% (n = 290,000);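 active = EGFP signal decrease of at least 30% at 10 µM or well 3 SD below plate mean, unless failing retest; inactive = the rest, including hits failing retest or dose response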
Target sequence (Q05BA5 1-1403): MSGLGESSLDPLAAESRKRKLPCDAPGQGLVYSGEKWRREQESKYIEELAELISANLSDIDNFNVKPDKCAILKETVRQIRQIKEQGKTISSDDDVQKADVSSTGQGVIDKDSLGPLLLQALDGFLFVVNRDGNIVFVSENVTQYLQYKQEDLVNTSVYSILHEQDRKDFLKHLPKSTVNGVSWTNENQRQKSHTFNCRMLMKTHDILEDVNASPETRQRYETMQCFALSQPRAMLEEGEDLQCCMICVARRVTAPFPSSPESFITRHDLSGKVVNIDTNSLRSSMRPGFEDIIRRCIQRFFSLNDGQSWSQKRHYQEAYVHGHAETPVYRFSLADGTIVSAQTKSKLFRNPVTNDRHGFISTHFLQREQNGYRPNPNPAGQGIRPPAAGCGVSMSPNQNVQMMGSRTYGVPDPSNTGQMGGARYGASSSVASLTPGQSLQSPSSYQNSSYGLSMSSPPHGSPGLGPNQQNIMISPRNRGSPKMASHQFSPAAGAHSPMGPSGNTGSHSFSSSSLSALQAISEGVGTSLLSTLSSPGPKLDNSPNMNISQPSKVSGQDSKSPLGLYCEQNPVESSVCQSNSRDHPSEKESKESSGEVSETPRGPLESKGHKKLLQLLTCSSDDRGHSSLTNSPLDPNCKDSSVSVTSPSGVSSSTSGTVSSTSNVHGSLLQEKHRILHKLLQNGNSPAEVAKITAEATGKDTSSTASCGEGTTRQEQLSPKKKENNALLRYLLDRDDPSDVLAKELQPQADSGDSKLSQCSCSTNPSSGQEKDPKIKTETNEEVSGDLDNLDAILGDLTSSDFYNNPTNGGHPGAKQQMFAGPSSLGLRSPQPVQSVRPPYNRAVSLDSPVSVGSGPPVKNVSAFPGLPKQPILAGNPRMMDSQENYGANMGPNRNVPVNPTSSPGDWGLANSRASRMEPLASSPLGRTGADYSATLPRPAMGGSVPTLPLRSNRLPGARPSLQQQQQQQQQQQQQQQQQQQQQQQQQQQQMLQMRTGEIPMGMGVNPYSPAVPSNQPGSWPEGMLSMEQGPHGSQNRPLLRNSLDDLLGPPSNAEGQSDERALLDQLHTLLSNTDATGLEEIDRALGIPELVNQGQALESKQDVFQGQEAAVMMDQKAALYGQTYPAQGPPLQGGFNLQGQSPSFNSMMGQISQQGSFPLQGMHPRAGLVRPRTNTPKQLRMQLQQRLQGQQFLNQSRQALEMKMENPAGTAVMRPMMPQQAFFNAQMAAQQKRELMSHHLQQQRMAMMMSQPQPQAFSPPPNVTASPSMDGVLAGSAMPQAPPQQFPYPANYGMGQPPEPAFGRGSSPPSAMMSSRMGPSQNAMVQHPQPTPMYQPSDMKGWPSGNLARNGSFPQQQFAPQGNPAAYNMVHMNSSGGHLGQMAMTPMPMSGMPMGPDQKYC
Cardio protect: cardioprotection against H2O2-induced cell death, primary screen, uHTS, H9c2 cells, ATPLite luminescence. protection from H2O2 cell death, % at 20 µM. H9c2 cardiomyocytes, H2O2 injury protection, 2 h. actives 0.63% (n = 360,000);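 active = compounds giving at least 50% protection of heart cells from peroxide-induced death in the single-dose screen, raw or plate-pattern-corrected value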;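 note: 0% = DMSO wells with peroxide and 100% = DMSO wells without peroxide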
T cruzi repl: inhibitors of intracellular T. cruzi growth, primary screen, luminescence, NIH3T3 host cells | T. cruzi beta-gal in NIH3T3, 90 h | actives 1.4% (n = 300,000) | inhibition, % (no concentration beside the values) | AID 1885, 2009;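 active = mean inhibition across valid replicates above about 55%, limit read from the data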;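 note: signal also drops with host cell toxicity which is not excluded here; 0% = plate median of DMSO wells and 100% = zero luminescence signal; higher percent means less beta-gal luminescence so fewer parasites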
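Assay system: NIH/3T3 host cells with β-galactosidase reporter T. cruzi; input: 5,000 host fibroblasts per well; compound: single 50 nL compound addition per well in DMSO; timing: ≥90 h infection period, 3 h prior cell attachment; measured by: GalScreen β-gal luminescence, detergent lysis, 60 min; evaluation: percent inhibition of parasite-derived β-gal signal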
Active calls of the source: *; u = inconclusive; x = no result shown.

SMILES	GASC-1 inh	PP5 inh	Fh CTSL1 inh	p-CIP stab down	Cardio protect	T cruzi repl
O=C(COC(=O)Cc1n[nH]c(=O)c2ccccc12)NNC(=O)c1ccc(Br)cc1	-4	x	x	x	53*	x
CCOc1cc(N2CCOCC2)c(OCC)cc1NC(=O)c1ccccc1	-4	1	3	3	1	6
Cc1ccccc1NC(=O)C1C2CCC(O2)C1C(=O)O (configuration not stated)	-13	63*	5	-2	6	-5
CCOC(=O)N1CCC(n2c(SCC(=O)N3CCCC3)nc3ccccc3c2=O)CC1	-8	4	3	10	6	32
COc1ccccc1N1CCN(S(=O)(=O)CCNC(=O)CC2CCCC2)CC1	x	x	x	x	-6	x
CCOc1nc2cnccc2n(CC(=O)Nc2cccc(C)c2)c1=O	3	-2	0	-3	-1	-9
CCCCCCCCCCOC(=O)Cn1c(COc2ccccc2C)[n+](C)c2ccccc21	8	6	3	-1	-15	65*
CN(C)CCCN(C(=O)c1cccs1)c1nc2cc3c(cc2s1)OCO3	2	2	0	-2	6	67*
O=C(CSc1cccc[n+]1[O-])CSc1cccc[n+]1[O-]	-15	4	-4	3	6	67*
O=C(CCl)Nc1cc2[nH]c(=O)[nH]c2cc1Br	-3	1	25*	15	-4	-35
Oc1c(N=NC(=S)Nc2ccccc2F)c2ccccc2n1Cc1ccc(Cl)cc1	2	-1	3	10	11	61*
CCN1CCN(c2ccc(S(=O)(=O)N3CCCCC3)cc2NC(=O)c2ccc([N+](=O)[O-])o2)CC1	-1	0	10	x	-9	60*
CCOc1cc(N2CCOCC2)c(OCC)cc1NC(=O)Cn1[nH]c(=O)c2ccccc2c1=O	-3	7	-1	-4	79*	9
Cc1ccc(S(=O)(=O)/N=C2\C=C(Nc3ccc(O)cc3)C(=O)c3ccccc32)cc1	13	x	x	x	-13	x
Cc1cccc(C2c3[nH]c4ccccc4c3CCN2Cc2cccn2-c2ncccn2)c1 (configuration not stated)	6	3	0	9	2	58*
Cc1onc(-c2c(F)cccc2Cl)c1C(=O)Nc1cccc(S(=O)(=O)NC2=NCCC2)c1	-8	-1	2	x	7	3
Cc1ccc(CNC(=O)CSc2nc(C)cc(C)c2C#N)cc1	21	3	17*	-11	-5	12
COc1ccc(C(=O)C(CN2CCOCC2)c2ccccc2)cc1 (configuration not stated)	-4	1	-3	-1	-3	29
CC(=O)Oc1c(-c2ccc(Br)o2)oc2ccccc2c1=O	2	2	-6	-16	58*	-5
O=C(c1n[nH]c(=O)c2ccccc12)N1CCN(Cc2ccc3c(c2)OCO3)CC1	1	2	-5	0	8	3
CCc1cc[n+](C2=C([O-])c3ccccc3C(=O)/C2=N\S(=O)(=O)c2cccs2)cc1	-4	3	20*	-10	-28	0
Cc1ccc(C)c(CC(=O)N2CCCCC2c2cc(C(=O)Nc3ccc(F)c(Cl)c3)no2)c1 (configuration not stated)	x	x	x	x	-11	x
COc1ccc(-c2cc(-c3nnc(COC(=O)C4CC4C)o3)c3ccccc3n2)cc1OC (configuration not stated)	13	0	-10	-8	85*	5
Cc1cc(C(=O)NCC23CC4CC(CC(C4)C2)C3)c(C)o1	-3	1	-1	-7	x	61*
CCOc1ccc(-n2cc(-c3ccccc3)c3c(N4CCOCC4)ncnc32)cc1	-4	2	4	2	63*	-1
SMILES	GASC-1 inh	PP5 inh	Fh CTSL1 inh	p-CIP stab down	Cardio protect	T cruzi repl
Cc1ccc(NCc2ccc(O)c3ncccc23)cc1	0	5	-2	-11	82*	2
O=P(O)(OCc1ccccc1)OCc1ccccc1	7	0	x	x	2	x
Cc1ccc(-c2cc(-c3ccco3)c3c(N)c(C(=O)NN)oc3n2)cc1	-16	3	4	-10	30	25
CC1CCN(c2c([N+](=O)[O-])nn(-c3ccc4c(c3)OCCO4)[n+]2[O-])CC1	-1	3	1	-19	-3	62*
CC(C)CNc1ncnc2c1ncn2[C@H]1CN(CCN2CCOCC2)C[C@@H](CO)O1	x	x	x	x	-1	x
O=C(N/N=C/c1cccnc1)c1cc(-c2ccccc2Cl)nc2ccccc12	2	2	4	-3	14	7
Cc1cccc(N2CCN(C(=O)c3ccc4c(c3)CCN4S(C)(=O)=O)CC2)c1C	-14	2	1	-8	1	12
CCC1CCCCN1c1nc(-c2cccc(OC)c2O)nc2ccccc12 (configuration not stated)	1	5	2	0	-7	52
CCN(CC)S(=O)(=O)c1ccc(S(=O)(=O)N2CCN(CCC#N)CC2)cc1	-3	4	-2	-7	10	8
[N-]=[N+]=CC(=O)C(Cc1ccccc1)N1C(=O)c2ccccc2C1=O (configuration not stated)	-1	2	26*	1	5	-9
CC(=O)Nc1nc(-c2cccc3ccccc23)cs1	3	-3	4	3	-2	57*
COc1cccc2sc(Nc3nnc(-c4cccs4)o3)nc12	u	2	-1	8	18	65*
CC(C)N1C(=O)C(=O)N(CC(=O)N2c3ccccc3NC(=O)CC2C)C1=O (configuration not stated)	x	x	x	x	-3	x
O=C(O)c1cccc(N/N=C/c2cc(Br)cc(Br)c2O)c1	-5	3	3	14	13	5
Cc1ccc(OCC(=O)NC2CCCC2)c(C)c1	-4	-1	2	-1	-2	-4
COc1ccc(-c2cc(C(F)(F)F)n3ncc(C(=O)N4CCc5ccccc5C4)c3n2)cc1	-3	-1	4	-17	3	63*
CN(C)CC(CCC(CN(C)C)C(=O)c1ccccc1)C(=O)c1ccccc1 (configuration not stated)	-20	x	x	-42	-18	71*
CCCn1nc(NC(=O)c2cccs2)c2cc3ccccc3nc21	-2	6	5	-17	8	4
Cc1ccc(C(=O)Nc2nc(-c3ccccc3)c(-c3ccccc3)o2)cc1	11	0	1	-14	18	59*
COCCNC(=O)C(=O)Nc1cc2c3c(c1)C(C)C(=O)N3CCC2 (configuration not stated)	0	2	18*	16	11	-14
